pIC50: −log10 of the molar value. Active and inactive are the calls of the source. The rule behind the calls is not given here. Bounds are passed on as bounds.

This passage reports IC50 and Activity results from ChEMBL document CHEMBL1949523, “Synthesis and evaluation of aza-peptidyl inhibitors of the lysosomal asparaginyl endopeptidase, legumain” (Bioorg Med Chem Lett, 2012).

One test deals with T1, Legumain (Mus musculus, UniProt O89017).
T1 sequence (O89017 whole entry): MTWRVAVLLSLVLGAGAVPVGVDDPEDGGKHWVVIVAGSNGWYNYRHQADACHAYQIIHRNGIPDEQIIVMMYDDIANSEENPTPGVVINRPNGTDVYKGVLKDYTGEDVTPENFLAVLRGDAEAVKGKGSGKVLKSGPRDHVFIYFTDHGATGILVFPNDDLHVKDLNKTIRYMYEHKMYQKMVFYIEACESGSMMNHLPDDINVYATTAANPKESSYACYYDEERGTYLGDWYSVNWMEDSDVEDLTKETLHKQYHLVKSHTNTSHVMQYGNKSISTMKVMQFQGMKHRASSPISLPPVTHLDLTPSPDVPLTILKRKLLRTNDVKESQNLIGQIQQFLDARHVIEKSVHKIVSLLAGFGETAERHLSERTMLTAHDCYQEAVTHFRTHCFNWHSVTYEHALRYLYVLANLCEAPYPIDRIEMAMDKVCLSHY
In words: Inhibition of mouse recombinant legumain using Cbz-Ala-Ala-Asn-AMC as substrate measured every 30 secs for 2.5 hrs by fluorimetry.

Test [1] can be described thus: Inhibition of cathepsin L using Cbz-Phe-Arg-AMC as substrate measured every 30 secs for 2.5 hrs by fluorimetry.
In test [2] the target is T2, Pro-cathepsin H (Mus musculus) (UniProt P49935).
T2 sequence (whole entry): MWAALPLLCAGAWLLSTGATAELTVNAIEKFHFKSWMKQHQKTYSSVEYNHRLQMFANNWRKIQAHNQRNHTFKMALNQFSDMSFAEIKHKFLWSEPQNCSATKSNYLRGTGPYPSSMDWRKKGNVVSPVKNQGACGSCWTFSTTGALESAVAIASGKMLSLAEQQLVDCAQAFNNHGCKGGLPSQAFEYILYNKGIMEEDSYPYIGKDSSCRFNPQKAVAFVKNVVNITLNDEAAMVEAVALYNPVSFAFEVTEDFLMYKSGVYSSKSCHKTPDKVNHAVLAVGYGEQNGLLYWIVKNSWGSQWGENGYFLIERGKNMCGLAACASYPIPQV
As to the kind of experiment: Binding affinity to cathepsin H in mouse RAW264.7 cells at 10 uM after 60 mins by SDS-PAGE analysis. It counts as cell-based. The gist of the method: (§1)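 RAW 264.7 macrophages incubated with Cy5-labeled probes for 60 min across a concentration range. Cells lysed hypotonically, labeled proteins resolved on 12.5% SDS-PAGE, detected by in-gel fluorescence scanning.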

In test [3] the target is Cathepsin B (Mus musculus) (UniProt P10605). As to the kind of experiment: Binding affinity to cathepsin B in mouse RAW264.7 cells at 10 uM after 60 mins by SDS-PAGE analysis. The class given is cell-based. The gist of the method: as §1
Cathepsin B (Mus musculus), sequence (P10605 80-333 limits assumed): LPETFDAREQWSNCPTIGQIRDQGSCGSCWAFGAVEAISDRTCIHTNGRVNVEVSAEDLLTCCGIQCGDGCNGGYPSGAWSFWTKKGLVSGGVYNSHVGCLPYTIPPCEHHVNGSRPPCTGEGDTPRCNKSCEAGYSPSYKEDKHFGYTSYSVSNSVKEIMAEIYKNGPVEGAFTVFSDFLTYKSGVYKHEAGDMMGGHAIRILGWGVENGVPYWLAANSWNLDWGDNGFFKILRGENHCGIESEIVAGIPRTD
Another test concerns the target T3, Legumain (Mus musculus) (UniProt O89017).
T3 sequence (whole entry): T1 sequence (O89017 whole entry)
As to the kind of experiment: Binding affinity to legumain in mouse RAW264.7 cells at 0.1 to 10 uM after 60 mins by SDS-PAGE analysis. It counts as cell-based. The gist of the method:
as §1

Regarding `CCOC(=O)/C=C/C(=O)N(CC(N)=O)NC(=O)[C@@H]1CCCN1C(=O)C(C)(C)NC(C)=O`, the pIC50 (as a rule, the IC50 on a negative log10 scale, so that one unit is a factor of ten) at Legumain is 6.70. On the same count and under the same terms, the same measure for `CCOC(=O)/C=C/C(=O)N(CC(N)=O)NC(=O)[C@@H]1CCCN1C(=O)[C@@H]1Cc2ccccc2CN1C(C)=O`: under 6.00. In the case of `CCOC(=O)/C=C/C(=O)N(CC(N)=O)NC(=O)[C@@H]1CCCN1C(=O)[C@H](CC)NC(C)=O`, the negative logarithm of the IC50 (pIC50) on Legumain was 8.19; in test [1], 3.02. Turning to `CCOC(=O)[C@@H]1O[C@H]1C(=O)N(CC(N)=O)NC(=O)[C@@H]1CCCN1C(=O)C1(NC(=O)CCCCCNC(=O)CCCCCN2/C(=C/C=C/C=C/C3=[N+](CC)c4ccc(S(=O)(=O)O)cc4C3(C)C)C(C)(C)c3cc(S(=O)(=O)[O-])ccc32)CC1`, the outcome (in test [2]; in test [3]; on Legumain (Mus musculus)) was Active. `CCOC(=O)C1OC1C(=O)N(CC(N)=O)NC(=O)[C@@H]1CCCN1C(=O)[C@H](CC)NC(C)=O` (some centres not stated): the pIC50 on Legumain was 8.09; in test [1] it was 3.05. In the case of `CCOC(=O)C1OC1C(=O)N(CC(N)=O)NC(=O)[C@@H]1CCCN1C(=O)C1(NC(C)=O)CC1` (some centres not stated), the pIC50 is 8.36 at Legumain and 3.97 in test [1].

Regarding `CCOC(=O)/C=C/C(=O)N(CC(N)=O)NC(=O)[C@@H]1CCCN1C(=O)C1(NC(C)=O)CC1`, the pIC50 was 8.03 on Legumain and under 3.00 in test [1]. In the case of `CCOC(=O)/C=C/C(=O)N(CC(N)=O)NC(=O)[C@@H]1CCCN1C(=O)[C@H](CC)NC(=O)CCCCCNC(=O)CCCCCN1/C(=C/C=C/C=C/C2=[N+](CC)c3ccc(S(=O)(=O)O)cc3C2(C)C)C(C)(C)c2cc(S(=O)(=O)[O-])ccc21`, the outcome at Legumain (Mus musculus) was Active. In the case of `CCOC(=O)/C=C/C(=O)N(CC(N)=O)NC(=O)[C@@H]1CCCN1C(=O)[C@H](Cc1ccc(O)c([N+](=O)[O-])c1)NC(C)=O`, the pIC50 on Legumain was under 6.00. Still for that read-out and setting: the same measure for `CCOC(=O)/C=C/C(=O)N(CC(N)=O)NC(=O)[C@@H]1CCCN1C(=O)c1cccc(NC(C)=O)c1`: under 6.00; for `CCOC(=O)/C=C/C(=O)N(CC(N)=O)NC(=O)[C@@H]1CCCN1C(=O)C(NC(C)=O)=C(C)C`: 6.83. As for `CCOC(=O)C1OC1C(=O)N(CC(N)=O)NC(=O)[C@@H]1CCCN1C(C)=O` (some centres not stated), the pIC50 on Legumain was 8.03; in test [1], 3.43. For `CCOC(=O)/C=C/C(=O)N(CC(N)=O)NC(=O)[C@@H]1CCCN1C(=O)c1ccc(CNC(C)=O)cc1`, on Legumain, the negative-log IC50 (pIC50) was 6.57. With `C#CC[C@H](NC(C)=O)C(=O)N1CCC[C@H]1C(=O)NN(CC(N)=O)C(=O)C1OC1C(=O)OCC` (some centres not stated), the pIC50 was 8.07 at Legumain and 3.45 in test [1]. On to `CCOC(=O)/C=C/C(=O)N(CC(N)=O)NC(=O)[C@@H]1CCCN1C(=O)[C@H]1CSCN1C(C)=O`, for which the pIC50 on Legumain is 6.78. On to `CCOC(=O)/C=C/C(=O)N(CC(N)=O)NC(=O)[C@@H]1CCCN1C(=O)CCCCCNC(=O)CCCCCN1/C(=C/C=C/C=C/CC2=[N+](CC)c3ccc(S(=O)(=O)O)cc3C2(C)C)C(C)(C)c2cc(S(=O)(=O)[O-])ccc21`, for which the result at Legumain (Mus musculus) was Active.

With `CCOC(=O)C1OC1C(=O)N(CC(N)=O)NC(=O)[C@@H]1CCCN1C(=O)CCCCCNC(=O)CCCCCN1/C(=C/C=C/C=C/C2=[N+](CC)c3ccc(S(=O)(=O)O)cc3C2(C)C)C(C)(C)c2cc(S(=O)(=O)[O-])ccc21` (some centres not stated), the result (in test [2]; in test [3]; at Legumain (Mus musculus)) was Active.

For `C#CC[C@H](NC(C)=O)C(=O)N1CCC[C@H]1C(=O)NN(CC(N)=O)C(=O)/C=C/C(=O)OCC`, the pIC50 on Legumain was 7.77; in test [1] it was 3.07.

For `CCOC(=O)/C=C/C(=O)N(CC(N)=O)NC(=O)[C@@H]1CCCN1C(C)=O`, the negative logarithm of the IC50 (pIC50) at Legumain is 8.08; in test [1] it was under 3.00. Consider `C/C=C(\NC(C)=O)C(=O)N1CCC[C@H]1C(=O)NN(CC(N)=O)C(=O)/C=C/C(=O)OCC`, for which the pIC50 at Legumain is 6.85.
